The species named for one assay is Mus musculus. The assay can be described thus: Inhibition of hedgehog signaling pathway in mouse Light2 cells in Shh conditioned medium at 1 uM by Gli-luciferase reporter gene assay relative to control. Type of assay: cell-based. (In a reporter assay the amount or activity of a reporter protein is the signal.)
Assay [1] is described as follows: Inhibition of hedgehog signaling pathway in mouse Light2 cells in Shh conditioned medium by Gli-luciferase reporter gene assay. Type of assay: cell-based. An outline of the steps: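 Light II cells (NIH-3T3 stably transfected with Gli-responsive firefly luciferase and Renilla expression vector) stimulated with ShhN conditioned medium. This medium was collected from ShhN-transfected HEK293 cells kept in 0.1% FBS. Firefly luciferase normalized to Renilla. IC50 given as mean ± SD (nM) from three separate experiments.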

For orientation: inhibition means the relative decrease from the control value, in per cent. What is called IC50 is the concentration that gives 50% inhibition.

Take `COc1ccc(CN2C[C@@H]3CN(S(=O)(=O)c4ccc(Cl)cc4)CC[C@@H]3Oc3c(NC(=O)C4CC4)cccc3C2=O)cc1` [listing 1 of 2 here]: in the assay listed under Mus musculus, the inhibition turned out to be 117%.

`COc1ccc(CN2C[C@@H]3CCN(S(=O)(=O)c4ccc(Cl)cc4)C[C@@H]3Oc3c(NC(=O)C4CC4)cccc3C2=O)cc1` (racemic) gave an IC50 in assay [1] (Mus musculus) of 304 nM. Also, the inhibition in the assay filed under Mus musculus amounted to 97%.

With `COc1ccc(CN2C[C@@H]3CN(S(=O)(=O)c4ccc(Cl)cc4)CC[C@@H]3Oc3ccc(NC(=O)C4CC4)cc3CC2=O)cc1` (racemic), the IC50 in assay [1] (Mus musculus) was more than 1000 nM. Also, the inhibition in the assay filed under Mus musculus stood at 36%.

On to `COc1ccc(CN2C[C@@H]3CN(S(=O)(=O)c4ccc(Cl)s4)CC[C@@H]3Oc3c(NC(=O)C4CC4)cccc3C2=O)cc1` (racemic), for which, in assay [1] (Mus musculus), 46 nM corresponded to half-maximal inhibition (IC50). Besides, in the assay listed under Mus musculus, the inhibition worked out at 108%.

As for `COc1ccc(CN2CC3CN(S(=O)(=O)c4ccc(NC(C)=O)cc4)CCC3Oc3c(NC(=O)C4CC4)cccc3C2=O)cc1` (racemic), the IC50 in assay [1] (Mus musculus) was 773 nM. Besides, the inhibition in the assay listed under Mus musculus amounted to 82%.

Compound `COc1ccc(CN2CC3CN(S(=O)(=O)c4ccc(Cl)cc4Cl)CCC3Oc3c(NC(=O)C4CC4)cccc3C2=O)cc1` (racemic) gave an IC50 in assay [1] (Mus musculus) of 33 nM. Moreover, the inhibition in the assay listed under Mus musculus stood at 107%.

In assay [1] (Mus musculus), `COc1ccc(CN2C[C@@H]3CCN(S(=O)(=O)c4ccc(Cl)s4)C[C@@H]3Oc3c(NC(=O)C4CC4)cccc3C2=O)cc1` (racemic) showed an IC50 of 167 nM. Further, in the assay listed under Mus musculus, the inhibition was found to be 113%.

`COc1ccc(CN2C[C@@H]3CCN(C(=O)c4ccc(Cl)cc4)C[C@@H]3Oc3c(NC(=O)C4CC4)cccc3C2=O)cc1` (racemic) yielded an IC50 in assay [1] (Mus musculus) of more than 1000 nM. For the same compound, the inhibition in the assay filed under Mus musculus was found to be 22%.

`COc1ccc(CN2C[C@@H]3CN(S(=O)(=O)c4ccc(Cl)s4)CC[C@@H]3Oc3ccc(NC(=O)C4CC4)cc3CC2=O)cc1` (racemic) showed an IC50 in assay [1] (Mus musculus) of 1620 nM. Further, the inhibition in the assay filed under Mus musculus was found to be 65%.

In turn, `COc1ccc(CN2C[C@@H]3CCN(S(C)(=O)=O)C[C@@H]3Oc3c(NC(=O)C4CC4)cccc3C2=O)cc1` (racemic) showed an IC50 in assay [1] (Mus musculus) of more than 1000 nM. In addition, the inhibition in the assay listed under Mus musculus stood at 45%.

`COc1ccc(CN2C[C@@H]3CCN(S(=O)(=O)c4ccc(Cl)cc4)C[C@@H]3Oc3ccc(NC(=O)C4CC4)cc3CC2=O)cc1` (racemic) registered an IC50 in assay [1] (Mus musculus) of 502 nM. The inhibition in the assay filed under Mus musculus was 60%.

For `C[C@H](CO)N1CC2CCN(S(=O)(=O)c3ccc(Cl)cc3)CC2Oc2c(NC(=O)C3CC3)cccc2C1=O` (some centres undefined) [listing 1 of 2 here], the inhibition in the assay listed under Mus musculus is 34%.

As for `COc1ccc(CN2C[C@H]3CN(S(=O)(=O)c4ccc(Cl)cc4)CC[C@H]3Oc3c(NC(=O)C4CC4)cccc3C2=O)cc1`, the IC50 in assay [1] (Mus musculus) was 200 nM. For the same compound, the inhibition in the assay filed under Mus musculus worked out at 92%.

In turn, `COc1ccc(CN2C[C@@H]3CCN(C(=O)Nc4ccc(C(F)(F)F)cc4)C[C@@H]3Oc3c(NC(=O)C4CC4)cccc3C2=O)cc1` (racemic) came in with a concentration for half-maximal inhibition (IC50) in assay [1] (Mus musculus) of 292 nM. Also, in the assay filed under Mus musculus, the inhibition was determined as 100%.

In assay [1] (Mus musculus), `COc1ccc(CN2CC3CN(C(=O)Nc4ccc(F)cc4F)CCC3Oc3c(NC(=O)C4CC4)cccc3C2=O)cc1` (racemic) registered an IC50 of 540 nM. The inhibition in the assay listed under Mus musculus came to 87%.

`CN1CCC(N2C[C@@H]3CCN(S(=O)(=O)c4ccc(Cl)cc4)C[C@@H]3Oc3c(NC(=O)C4CC4)cccc3C2=O)CC1` (racemic) gave an IC50 in assay [1] (Mus musculus) of 344 nM. In addition, the inhibition in the assay filed under Mus musculus came out at 61%.

`COc1ccc(CN2C[C@@H]3CCN(S(=O)(=O)C4CCCCC4)C[C@@H]3Oc3c(NC(=O)C4CC4)cccc3C2=O)cc1` (racemic): the IC50 in assay [1] (Mus musculus) was more than 1000 nM. For the same compound, the inhibition in the assay listed under Mus musculus came to 42%.

`COc1ccc(CN2CC3CN(C(=O)Nc4ccc(C(F)(F)F)cc4)CCC3Oc3c(NC(=O)C4CC4)cccc3C2=O)cc1` (racemic) had an IC50 in assay [1] (Mus musculus) of more than 1000 nM. Further, the inhibition in the assay filed under Mus musculus worked out at 68%.

Take `C[C@H](CO)N1CC2CCN(S(=O)(=O)c3ccc(Cl)cc3)CC2Oc2c(NC(=O)C3CC3)cccc2C1=O` (some centres undefined) [listing 2 of 2 here]: in assay [1] (Mus musculus), the half-inhibitory concentration (IC50) was more than 1000 nM.

As for `COc1ccc(CN2C[C@@H]3CCN(S(=O)(=O)c4ccc(NC(C)=O)cc4)C[C@@H]3Oc3c(NC(=O)C4CC4)cccc3C2=O)cc1` (racemic), the half-maximal inhibitory concentration (IC50) in assay [1] (Mus musculus) was 42 nM. The inhibition in the assay listed under Mus musculus amounted to 105%.

Regarding `O=C(Nc1cccc2c1O[C@H]1CN(S(=O)(=O)c3ccc(Cl)cc3)CC[C@H]1CN(CCO)C2=O)C1CCCCC1` (racemic), the 50% inhibitory concentration (IC50) in assay [1] (Mus musculus) was more than 1000 nM. Besides, the inhibition in the assay listed under Mus musculus turned out to be 32%.

On to `O=C(Nc1cccc2c1O[C@H]1CN(S(=O)(=O)c3ccc(Cl)cc3)CC[C@H]1CN(CCO)C2=O)C1CC1` (racemic), for which, in assay [1] (Mus musculus), the IC50 is more than 1000 nM. Also, the inhibition in the assay listed under Mus musculus worked out at 25%.

Regarding `COc1ccc(CN2C[C@@H]3CN(S(=O)(=O)c4ccn(C)n4)CC[C@@H]3Oc3ccc(NC(=O)C4CC4)cc3CC2=O)cc1` (racemic), the IC50 in assay [1] (Mus musculus) was more than 1000 nM.

In assay [1], `COc1ccc(CN2C[C@@H]3CN(S(=O)(=O)c4ccc(Cl)cc4)CC[C@@H]3Oc3c(NC(=O)C4CC4)cccc3C2=O)cc1` [listing 2 of 2 here] gave an IC50 of 12 nM.

In turn, `O=C(Nc1cccc2c1OCC1CN(S(=O)(=O)c3ccc(Cl)s3)CCN1C2=O)C1CC1` (centres undefined) had an IC50 in assay [1] (Mus musculus) of 482 nM. Moreover, the inhibition in the assay listed under Mus musculus was found to be 80%.

In assay [1] (Mus musculus), `COc1ccc(CN2C[C@@H]3CCN(S(=O)(=O)N4CCN(C)CC4)C[C@@H]3Oc3c(NC(=O)C4CC4)cccc3C2=O)cc1` (racemic) displayed an IC50 of more than 1000 nM. For the same compound, the inhibition in the assay listed under Mus musculus turned out to be 45%.

In turn, `COc1ccc(CN2C[C@@H]3CCN(C(=O)Nc4ccc(F)cc4F)C[C@@H]3Oc3c(NC(=O)C4CC4)cccc3C2=O)cc1` (racemic) yielded a half-maximal inhibitory concentration (IC50) in assay [1] (Mus musculus) of 26 nM. In addition, in the assay filed under Mus musculus, the inhibition is 100%.

As for `C[C@H](CO)N1CC2CCN(S(=O)(=O)c3ccc(Cl)cc3)CC2Oc2c(NC(=O)C3CC3)cccc2C1=O` (single isomer, unassigned; (+)), in the assay listed under Mus musculus, the inhibition stood at 40%.

With `Cn1ccc(S(=O)(=O)N2CCN3C(=O)c4cccc(NC(=O)C5CC5)c4OCC3C2)n1` (centres undefined), the IC50 in assay [1] (Mus musculus) is more than 1000 nM. For the same compound, in the assay listed under Mus musculus, the inhibition turned out to be 58%.

In assay [1] (Mus musculus), `O=C(Nc1cccc2c1O[C@H]1CN(S(=O)(=O)c3ccc(Cl)cc3)CC[C@H]1CN(Cc1cccnc1)C2=O)C1CC1` (racemic) yielded an IC50 of more than 1000 nM. The inhibition in the assay listed under Mus musculus worked out at 28%.

`COc1ccc(CN2C[C@@H]3CCN(S(=O)(=O)c4ccn(C)n4)C[C@@H]3Oc3c(NC(=O)C4CC4)cccc3C2=O)cc1` (racemic) returned an IC50 in assay [1] (Mus musculus) of 94 nM. Besides, the inhibition in the assay filed under Mus musculus amounted to 74%.

Compound `COc1ccc(CN2C[C@@H]3CN(S(=O)(=O)c4ccn(C)n4)CC[C@@H]3Oc3c(NC(=O)C4CC4)cccc3C2=O)cc1` (racemic) gave an IC50 in assay [1] (Mus musculus) of 145 nM. Further, in the assay listed under Mus musculus, the inhibition was found to be 87%.

In assay [1] (Mus musculus), `COc1ccc(CN2C[C@@H]3CCN(S(=O)(=O)c4ccc(Cl)cc4Cl)C[C@@H]3Oc3c(NC(=O)C4CC4)cccc3C2=O)cc1` (racemic) registered an IC50 of 766 nM. Also, the inhibition in the assay listed under Mus musculus worked out at 102%.

Consider `O=C(Nc1cccc2c1OCC1CN(S(=O)(=O)c3ccc(Cl)cc3)CCN1C2=O)C1CC1` (centres undefined), for which the IC50 in assay [1] (Mus musculus) is more than 1000 nM. Besides, in the assay filed under Mus musculus, the inhibition turned out to be 35%.

Take `COc1ccc(CN2C[C@@H]3CCN(S(=O)(=O)c4ccc(OC)c(OC)c4)C[C@@H]3Oc3c(NC(=O)C4CC4)cccc3C2=O)cc1` (racemic): the IC50 in assay [1] (Mus musculus) was more than 1000 nM. In addition, the inhibition in the assay listed under Mus musculus amounted to 54%.

The record behind these values is ChEMBL document CHEMBL4017514, “Discovery of Novel Macrocyclic Hedgehog Pathway Inhibitors Acting by Suppressing the Gli-Mediated Transcription” (J Med Chem, 2017).
